Reference: ChEMBL document CHEMBL1122172, “Syntheses and diuretic activity of 1,2-dihydro-2-(3-pyridyl)-3H-pyrido[2,3-d]pyrimidin-4-one and related compounds” (1982)
“And” between values parts separate entries of the source, which are not always exact repeats. Identical values can stand only once.

Assays:
Type in all cases: functional, Urine
Rattus norvegicus [1] = experiment: Diuretic activity by measuring the urinary output at the dose of 25 mg/kg
Procedure, shortened: (§1)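 Male Sprague–Dawley rats (195–225 g) were fasted and deprived of water for 18 h. The compound was given orally, dissolved in 25 mL/kg saline; controls got saline alone. Groups of eight were housed as pairs in metabolism cages. Urine volume was read at 2 and 5 h, with total Na+, Cl− and K+ mequiv excreted. Values are mean ± SEM, N = 8.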

Rattus norvegicus [2] = experiment: Total Cl- milliequivalents excretion in diuretic test at the dose of 12 mg/kg; procedure, shortened: as §1
Rattus norvegicus [3] = experiment: Total Cl- milliequivalents excretion in diuretic test at the dose of 1 mg/kg; procedure, shortened: as §1
Rattus norvegicus [4] = experiment: Total Cl- milliequivalents excretion in diuretic test at the dose of 27 mg/kg
Procedure, shortened: (§2)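 Oral dosing was in 25 mL/kg saline to male Sprague–Dawley rats (195–225 g) after 18 h without food or water, with saline-only controls. Groups of eight were kept two per metabolism cage. Urinary Na+, Cl− and K+ were reported as total mequiv excreted, with electrolyte analysis done externally. Values are mean ± SEM of two rats per cage, N = 8.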

Rattus norvegicus [5] = experiment: Total Cl- milliequivalents excretion in diuretic test at the dose of 9 mg/kg; procedure, shortened: as §2
Rattus norvegicus [6] = experiment: Total Cl-mequiv excretion in diuretic test at the dose of 3 mg/kg; procedure, shortened: as §1
Rattus norvegicus [7] = experiment: Diuretic activity by measuring the urinary output after 2 hr at the dose of 12 mg/kg; procedure, shortened: as §1
Rattus norvegicus [8] = experiment: Diuretic activity by measuring the urinary output after 2 hr at the dose of 1 mg/kg; procedure, shortened: as §1
Rattus norvegicus [9] = experiment: Total K+ milliequivalents excretion in diuretic test at the dose of 12 mg/kg; procedure, shortened: as §1
Rattus norvegicus [10] = experiment: Total K+ milliequivalents excretion in diuretic test at the dose of 1 mg/kg; procedure, shortened: as §1
Rattus norvegicus [11] = experiment: Total K+ milliequivalents excretion in diuretic test at the dose of 27 mg/kg; procedure, shortened: as §2
Rattus norvegicus [12] = experiment: Total K+ milliequivalents excretion in diuretic test at the dose of 3 mg/kg; procedure, shortened: as §2
Rattus norvegicus [13] = experiment: Total Na+ milliequivalents excretion in diuretic test at the dose of 12 mg/kg; procedure, shortened: as §1
Rattus norvegicus [14] = experiment: Total Na+ milliequivalents excretion in diuretic test at the dose of 1 mg/kg; procedure, shortened: as §1
Rattus norvegicus [15] = experiment: Total Na+ milliequivalents excretion in diuretic test at the dose of 27 mg/kg; procedure, shortened: as §2
Rattus norvegicus [16] = experiment: Total Na+ milliequivalents excretion in diuretic test at the dose of 3 mg/kg; procedure, shortened: as §2
Rattus norvegicus [17] = experiment: Total Na+ milliequivalents excretion in diuretic test at the dose of 9 mg/kg; procedure, shortened: as §2
Rattus norvegicus [18] = experiment: Diuretic activity by measuring the urinary output after 2 hr at the dose of 27 mg/kg
Procedure, shortened: (§3)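 Male Sprague–Dawley rats (195–225 g) were fasted and deprived of water for 18 h, then dosed orally with compound dissolved in 25 mL/kg saline. Controls got 25 mL/kg saline alone. Groups of eight were used, housed two rats per metabolism cage right after dosing. Urine volume was collected at 2 h and 5 h after dosing. Values are mean ± SEM per cage pair, N = 8.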

Rattus norvegicus [19] = experiment: Diuretic activity by measuring the urinary output after 2 hr at the dose of 3 mg/kg; procedure, shortened: as §3
Rattus norvegicus [20] = experiment: Diuretic activity by measuring the urinary output after 2 hr at the dose of 9 mg/kg; procedure, shortened: as §3
Rattus norvegicus [21] = experiment: Diuretic activity by measuring the urinary output after 5 hr at the dose of 12 mg/kg; procedure, shortened: as §1
Rattus norvegicus [22] = experiment: Diuretic activity by measuring the urinary output after 5 hr at the dose of 27 mg/kg; procedure, shortened: as §3
Rattus norvegicus [23] = experiment: Diuretic activity by measuring the urinary output after 5 hr at the dose of 3 mg/kg; procedure, shortened: as §3
Rattus norvegicus [24] = experiment: Diuretic activity by measuring the urinary output after 5 hr at the dose of 9 mg/kg; procedure, shortened: as §3
Rattus norvegicus [25] = experiment: Total K+ milliequivalents excretion in diuretic test at the dose of 9 mg/kg; procedure, shortened: as §2

With `NS(=O)(=O)c1cc2c(cc1Cl)NCNS2(=O)=O` [HYDROCHLOROTHIAZIDE] the Control (Rattus norvegicus [1]) was 201%, the Excretion (Rattus norvegicus [2]) was 2.8 m equiv and the Excretion (Rattus norvegicus [3]) was 2.5 m equiv. For the same molecule, the Excretion (Rattus norvegicus [4]) was 3 m equiv, the Excretion (Rattus norvegicus [5]) was 2.7 m equiv and the Excretion (Rattus norvegicus [6]) was 2.7 m equiv. For the same molecule, the Excretion (Rattus norvegicus [7]) was 7.9 mL, the Excretion (Rattus norvegicus [8]) was 7.8 mL and the Excretion (Rattus norvegicus [9]) was 0.7 m equiv and 0.6 m equiv. It also gave an Excretion (Rattus norvegicus [10]) of 0.6 m equiv, an Excretion (Rattus norvegicus [11]) of 0.8 m equiv and an Excretion (Rattus norvegicus [12]) of 0.6 m equiv. The Excretion (Rattus norvegicus [13]) was 2.5 m equiv, the Excretion (Rattus norvegicus [14]) was 2 m equiv and the Excretion (Rattus norvegicus [15]) was 2.5 m equiv. The Excretion (Rattus norvegicus [16]) was 2.4 m equiv, the Excretion (Rattus norvegicus [17]) was 2.2 m equiv and the Excretion (Rattus norvegicus [18]) was 8.4 mL. For the same molecule, the Excretion (Rattus norvegicus [19]) was 8.1 mL, the Excretion (Rattus norvegicus [20]) was 7.5 mL and the Excretion (Rattus norvegicus [21]) was 16 mL and 13.9 mL. The Excretion (Rattus norvegicus [22]) was 15.1 mL, the Excretion (Rattus norvegicus [23]) was 15.8 mL and the Excretion (Rattus norvegicus [24]) was 14.6 mL. The Excretion (Rattus norvegicus [25]) was 0.6 m equiv.
